Experimental data taken from ChEMBL document CHEMBL1141948, “Selective and orally bioavailable phenylglycine tissue factor/factor VIIa inhibitors” (Bioorg Med Chem Lett, 2005).

How the values were obtained:
Coagulation factor X [1] = target: T1, Coagulation factor X (Homo sapiens, UniProt P00742); assay: Activated partial thromboplastin time; assay type: functional
Method in brief: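 Human citrated plasma spiked with at least six inhibitor concentrations; intrinsic-pathway clotting started with Actin FS (ellagic acid in soy phosphatides). Clotting time read by turbidity. Concentration doubling control clotting time (EC50) obtained by fitting data to exponential regression.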

Prothrombin = Prothrombin (Homo sapiens, UniProt P00734); assay: Binding affinity to thrombin
Trypsin = Trypsin (Homo sapiens, UniProt P07477+P07478+P35030); assay: Binding affinity to trypsin; assay type: protein assay
Coagulation factor X [2] = target: T1, Coagulation factor X; assay: Binding affinity to FXa
[3] = target: Coagulation factor VII/tissue factor (Homo sapiens, UniProt P08709); assay: Binding affinity to FVIIa/TF; assay type: protein-complex assay
Chain of Coagulation factor VII/tissue factor (P08709 61-212 limits assumed): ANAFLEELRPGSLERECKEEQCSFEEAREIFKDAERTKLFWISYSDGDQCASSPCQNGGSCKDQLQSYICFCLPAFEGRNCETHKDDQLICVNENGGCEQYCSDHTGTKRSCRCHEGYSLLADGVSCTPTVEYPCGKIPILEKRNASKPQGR
Chain of Coagulation factor VII/tissue factor (P08709 213-466 limits assumed): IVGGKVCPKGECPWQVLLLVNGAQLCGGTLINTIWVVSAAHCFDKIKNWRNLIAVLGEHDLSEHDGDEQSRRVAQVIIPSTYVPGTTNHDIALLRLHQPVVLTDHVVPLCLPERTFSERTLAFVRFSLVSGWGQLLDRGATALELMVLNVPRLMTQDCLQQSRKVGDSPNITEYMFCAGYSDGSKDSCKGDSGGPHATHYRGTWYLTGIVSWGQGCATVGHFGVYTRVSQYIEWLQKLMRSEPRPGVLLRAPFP
Chain of Coagulation factor VII/tissue factor (P13726 33-295 partner limits assumed): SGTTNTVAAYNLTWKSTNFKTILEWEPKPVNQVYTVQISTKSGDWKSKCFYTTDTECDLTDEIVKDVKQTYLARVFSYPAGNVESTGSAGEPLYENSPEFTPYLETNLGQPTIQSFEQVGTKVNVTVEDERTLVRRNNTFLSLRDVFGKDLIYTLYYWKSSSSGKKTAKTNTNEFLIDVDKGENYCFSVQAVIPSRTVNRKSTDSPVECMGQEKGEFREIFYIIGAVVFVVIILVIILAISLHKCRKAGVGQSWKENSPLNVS

[4] = target: Coagulation factor VII/tissue factor (Homo sapiens) (UniProt P08709+P13726); settings: Plasma
Homo sapiens = organism: Homo sapiens; assay: Ratio of activated partial thromboplastin time against prothrombin time (aPTT/PT); assay type: functional
[5] = Clearance in rat at 6.1 mg/kg; assay type: ADME, organism-based; parameters: dose 6.1 mg/kg; settings: in vivo
Method in brief: (§1)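 Rat pharmacokinetics with intravenous and oral dosing at the stated doses (mg/kg). Half-lives determined for iv and po routes; clearance (ml/min/kg), steady-state volume of distribution (l/kg) and oral bioavailability (%) derived.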

[6] = Volume of distribution in rat at 6.1 mg/kg; assay type: ADME, organism-based; parameters: dose 6.1 mg/kg; settings: in vivo, read-out: Vdss; method in brief: as §1
[7] = Half life in rat administered with 6.1 mg/kg, iv; assay type: ADME, organism-based; parameters: dose 6.1 mg/kg, route intravenous; settings: in vivo; method in brief: as §1
[8] = Oral bioavailability in rat at 6.1 mg/kg; assay type: ADME, organism-based; settings: in vivo; method in brief: as §1
[9] = Half life in rat administered with 10 mg/kg, iv; assay type: ADME, organism-based; parameters: dose 10 mg/kg, route intravenous; settings: in vivo; method in brief: as §1
[10] = Half life in rat administered with 10 mg/kg, po; assay type: ADME, organism-based; parameters: dose 10 mg/kg, route oral; settings: in vivo; method in brief: as §1
[11] = Oral bioavailability in rat at 10 mg/kg; assay type: ADME, organism-based; settings: in vivo; method in brief: as §1
[12] = Half life in rat administered with 3 mg/kg, iv; assay type: ADME, organism-based; parameters: dose 3 mg/kg, route intravenous; settings: in vivo; method in brief: as §1
[13] = Clearance in rat at 3 mg/kg; assay type: ADME, organism-based; parameters: dose 3 mg/kg; settings: in vivo; method in brief: as §1
[14] = Volume of distribution in rat at 3 mg/kg; assay type: ADME, organism-based; parameters: dose 3 mg/kg; settings: in vivo, read-out: Vdss; method in brief: as §1
[15] = Half life in rat administered with 10.3 mg/kg, po; assay type: ADME, organism-based; parameters: dose 10.3 mg/kg, route oral; settings: in vivo
[16] = Oral bioavailability in rat at 10.3 mg/kg; assay type: ADME, organism-based; settings: in vivo

T1 sequence (P00742 41-179 limits assumed): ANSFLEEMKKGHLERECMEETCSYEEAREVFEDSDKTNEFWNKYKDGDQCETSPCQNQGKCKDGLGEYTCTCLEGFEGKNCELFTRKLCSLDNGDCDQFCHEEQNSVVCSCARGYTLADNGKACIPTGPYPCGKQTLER
T1 sequence (P00742 235-488 limits assumed): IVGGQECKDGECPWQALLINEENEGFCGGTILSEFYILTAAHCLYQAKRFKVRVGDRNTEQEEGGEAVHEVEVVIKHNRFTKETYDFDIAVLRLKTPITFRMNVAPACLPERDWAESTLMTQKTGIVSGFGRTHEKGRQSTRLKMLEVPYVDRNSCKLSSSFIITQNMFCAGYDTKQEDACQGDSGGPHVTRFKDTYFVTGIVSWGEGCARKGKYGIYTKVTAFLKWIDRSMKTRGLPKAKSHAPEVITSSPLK

| 2aPTT (Coagulation factor X [1]) [µM] | Ki (Prothrombin) [nM] | Ki (Trypsin) [nM] | Ki (Coagulation factor X [2]) [nM] | Ki [3] [nM] | 2PT [4] [µM] | SMILES | Ratio (Homo sapiens) | further results |
| --- | --- | --- | --- | --- | --- | --- | --- | --- |
| 22.3 | 9900 | 8600 | 1600 |  |  | CCOc1cc(OC2CCN(C)CC2)cc(C(Nc2ccc(C(=N)N)cc2)C(=O)O)c1 (stereo unspecified) |  |  |
|  | 85 | 1000 | 790 | 28 | 8.8 | CCOc1cc(C(Nc2ccc(C(=N)N)cc2)C(=O)O)ccc1OCc1ccccc1 (stereo unspecified) |  |  |
| 26.9 | > 3500 | 3500 | 4400 | 180 | 4.8 | CCOc1cc(OC2CCN(S(C)(=O)=O)CC2)cc(C(Nc2ccc(C(=N)N)cc2)C(=O)O)c1 (stereo unspecified) | 5.6 |  |
| 15.6 | 1600 | 4800 | > 7500 |  |  | CCc1cc(OC2CCOCC2)cc(C(Nc2ccc(C(=N)N)cc2)C(=O)O)c1 (stereo unspecified) |  |  |
|  | 74 | 310 | 730 | 61 | 11.9 | COc1cc(C(Nc2ccc(C(=N)N)cc2)C(=O)O)ccc1OCc1ccccc1 (stereo unspecified) |  |  |
| 10.3 | 4600 | 4500 | 1500 |  |  | CCOc1cc(O[C@H]2CCOC2)cc([C@@H](Nc2ccc(C(=N)N)cc2)C(=O)O)c1 |  |  |
|  | > 35000 | 16900 | 5600 |  |  | CCOc1cc(OCC)cc(C(Nc2ccc(C(=N)N)cc2)C(=O)O)c1 (stereo unspecified) |  | clearance [5]: 2.6 mL/min/kg; Vd [6]: 0.3 L/kg; half-life [7]: 2.9 h; bioavailability [8]: 2% |
| 34 | 8800 | 6600 | 15300 | 129 | 9.1 | C#Cc1cc(O[C@@H]2CCOC2)cc(C(Nc2ccc(C(=N)N)cc2)C(=O)O)c1 (stereo partly specified) | 3.7 |  |
| 69.9 | 7300 | > 68000 | 1400 | 130 | 35.6 | CCOc1cc(-c2ccccc2)cc(C(Nc2ccc(C(=N)N)cc2)C(=O)O)c1 (stereo unspecified) | 2 |  |
| 14.3 | 4700 | 1900 | 2900 | 38 | 3.4 | C#Cc1cc(OC2CCOCC2)cc(C(Nc2ccc(C(=N)N)cc2)C(=O)O)c1 (stereo unspecified) | 4.2 |  |
|  |  |  |  |  |  | CCOC(=O)C(Nc1ccc(C(=N)NO)cc1)c1cc(OCC)cc(OCC)c1 (stereo unspecified) |  | half-life [9]: 3.5 h; half-life [10]: 4.8 h; bioavailability [11]: 100% |
| 29.4 | 5500 | 4000 | 12200 | 110 | 5.4 | CCOc1cc(O[C@H]2CC[C@H](O)CC2)cc(C(Nc2ccc(C(=N)N)cc2)C(=O)O)c1 (stereo partly specified) | 5.4 |  |
| 23.7 | 2900 | 8700 | 13300 | 69 | 5.9 | C=Cc1cc(OC2CCOCC2)cc(C(Nc2ccc(C(=N)N)cc2)C(=O)O)c1 (stereo unspecified) | 4 |  |
| 17.2 | 8600 | 7300 | 2300 |  |  | CCOc1cc(O[C@H]2CCOC2)cc(C(Nc2ccc(C(=N)N)cc2)C(=O)O)c1 (stereo partly specified) |  | half-life [12]: 1.4 h; clearance [13]: 5.7 mL/min/kg; Vd [14]: 0.5 L/kg |
| 12.9 | 9500 | 5400 | 2600 | 65 | 4.3 | C#Cc1cc(O[C@H]2CCOC2)cc(C(Nc2ccc(C(=N)N)cc2)C(=O)O)c1 (stereo partly specified) | 3 |  |
| 19.8 | > 6600 | 7000 | 2900 | 140 | 4.8 | CCOc1cc(OC2CCOCC2)cc(C(Nc2ccc(C(=N)N)cc2)C(=O)O)c1 (stereo unspecified) | 4.1 |  |
| 51.7 | 11300 | 9900 | 9100 |  |  | CCOc1cc(O[C@@H]2CCOC2)cc(C(Nc2ccc(C(=N)N)cc2)C(=O)O)c1 (stereo partly specified) |  |  |
|  |  |  |  |  |  | CCOC(=O)C(Nc1ccc(C(=N)NO)cc1)c1cc(OCC)cc(O[C@H]2CCOC2)c1 (stereo partly specified) |  | half-life [9]: 0.9 h; half-life [10]: 4.1 h; bioavailability [11]: 15% |
| 57.6 | 10200 | 8000 | 2200 | 510 | 11.8 | CCOc1cc(-c2cccnc2)cc(C(Nc2ccc(C(=N)N)cc2)C(=O)O)c1 (stereo unspecified) | 4.9 |  |
|  |  |  |  |  |  | CCOc1cc(OCC)cc(C(Nc2ccc(C(=N)NO)cc2)C(=O)O)c1 (stereo unspecified) |  | half-life [15]: 5 h; bioavailability [16]: 30% |
